Compounds with a hit are over-represented: about 9.6% of the library has one in this group of screens.
bCat KO growth: beta-catenin-lacking colon tumor cell growth suppression. HCT116 beta-catenin knockout viability, CellTiter-Glo, 60 h; active compounds read low. viability, % at 10 µM. 140,000 tested, 1.5% active;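 active means viability at or under a set limit, the compound median less 4 SD, cut at about 6% in these data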
TNAP act hiacc: activators of human TNAP at high phosphate acceptor concentration | P05186 | activation factor at 20 µM | 200,000 tested, under 10 active | AID 1136 | purified TNAP, CDP-star luminescence, 1 M DEA, 30 min; active compounds read high; 0 = EDTA background, 1 = DMSO-only activity;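 active means activation factor at least 2 at 20 µM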
Target sequence (P05186 whole entry, looked up): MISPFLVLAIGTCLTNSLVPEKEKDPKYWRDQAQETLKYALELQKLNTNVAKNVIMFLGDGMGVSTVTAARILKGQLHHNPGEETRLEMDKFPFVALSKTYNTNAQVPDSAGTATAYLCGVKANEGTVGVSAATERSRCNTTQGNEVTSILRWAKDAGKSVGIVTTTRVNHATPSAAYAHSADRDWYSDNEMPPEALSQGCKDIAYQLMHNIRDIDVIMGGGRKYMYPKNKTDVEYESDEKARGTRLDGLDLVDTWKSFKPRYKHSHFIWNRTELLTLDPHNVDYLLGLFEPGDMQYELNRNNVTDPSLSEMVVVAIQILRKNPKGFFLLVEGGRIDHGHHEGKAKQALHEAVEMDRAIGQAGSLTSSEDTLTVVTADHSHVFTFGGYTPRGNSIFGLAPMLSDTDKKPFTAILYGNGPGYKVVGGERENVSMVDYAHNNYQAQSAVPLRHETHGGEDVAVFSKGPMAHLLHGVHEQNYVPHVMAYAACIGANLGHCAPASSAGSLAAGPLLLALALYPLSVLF
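system = human TNAP | amount = enzyme diluted 1/800 final | reagent = 100 µM CDP-star substrate | signal = luminescent substrate turnover signal | dosing = one dose, 20 µM | benchmarks = EDTA negative control, DMSO positive control | measure = activation factor | timing = 30 min reaction, room temperature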
PTEN del growth: growth suppressors of cells with PTEN tumor suppressor deletion; HCT116 PTEN-null viability, CellTiter-Glo, 60 h; active compounds read low; viability, % at 10 µM; 140,000 tested, 1.2% active;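 active means viability at or below a set limit, 4 SD under the median of all tested compounds, cut at about 3.7% in these data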;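 further: PTEN knockout HCT116 line with beta catenin targeted HCT116 as companion control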
TNAP inh hi DEA: inhibitors of human TNAP at high phosphate acceptor concentration. inhibition, % at 20 µM. purified TNAP, CDP-star luminescence, 1 M DEA. 200,000 tested, 0.03% active. P05186;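 active means over 50% inhibition of tissue-nonspecific alkaline phosphatase at 20 µM in the single-dose screen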
L major viab: Leishmania major promastigote growth inhibition. Leishmania major promastigotes, resazurin fluorescence viability. inhibition, % at 10 µM. 200,000 tested, 9% active; in the data active means inhibition above about 50%;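 further: promastigotes grown with compound for 44 hours at 28 °C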
TNAP inh no acc: inhibitors of human TNAP without phosphate acceptor; purified TNAP, CDP-star luminescence, 30 min; inhibition, % at 20 µM; 200,000 tested, 0.26% active; AID 1012;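 active means tissue-nonspecific alkaline phosphatase inhibition above about 50% at 20 µM in the single-dose screen, limit read from the data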
Each line names hits and unclear results; the compound was inactive in the other large screens.

CCOC(=O)N1CCN(CC(O)c2ccc3c(c2)CCN3)CC1 (stereo unspecified)	none
CCN1CCN(Cc2c(O)ccc3c(=O)c(-c4ccccc4OC)coc23)CC1	none
O=Nc1c2ccc[nH]c-2c2ccc([N+](=O)[O-])cc12	none (no result: bCat KO growth, PTEN del growth)
Cc1cc([N+](=O)[O-])ccc1NC(=O)/C=C/c1cccs1	none
COC(=O)c1ccccc1NC(=O)C(=O)NCc1ccncc1	none (no result: bCat KO growth, PTEN del growth)
Fc1ccc(Nc2nc(N/N=C/c3ccco3)nc(N3CCCCC3)n2)cc1	L major viab 83 (no result: bCat KO growth, PTEN del growth)
COc1ccc(CCNC(=O)c2ccc3c(SCC(=O)O)c4c(nc3c2)CCCC4)cc1OC	none (no result: bCat KO growth, PTEN del growth)
COc1ccc(N2CCN(C(=O)c3ccc(Br)cc3)CC2)c([N+](=O)[O-])c1	none (no result: bCat KO growth, PTEN del growth)
Cc1[nH]n(-c2ccccc2)c(=O)c1N=Nc1nccs1	L major viab 96
O=c1[nH]c(=O)n(Cc2ccco2)c2c1C(C(F)(F)F)(C(F)(F)F)N=C(CCC1CCCCC1)N2	none
CC(=O)Nc1ccc(S(=O)(=O)Nc2nc3ccccc3nc2-n2ccc(=NC(=O)c3ccc(F)cc3)cc2)cc1	none (no result: bCat KO growth, PTEN del growth)
Cc1ccc(S(=O)(=O)Nc2ccc(NC(=O)c3c(F)c(F)c(F)c(F)c3F)cc2)cc1	none (no result: bCat KO growth, PTEN del growth)
COc1cc(/C=N/NC(=O)c2cccnc2)ccc1OCC(=O)Nc1ccc(C)cc1	L major viab 54.5
NS(=O)(=O)c1ccc(N2N=C(c3ccc(Br)cc3)CC2c2ccc(F)cc2)cc1 (stereo unspecified)	bCat KO growth 0.7, PTEN del growth 1.2, L major viab 95.3
Cc1ccc(S(=O)(=O)N(C)C)cc1NC(=O)c1ccc(OC(F)(F)F)cc1	none
Cc1scc(C(=O)N2CCN(c3ccc(Cl)cc3)CC2)c1C	none (no result: bCat KO growth, PTEN del growth)
COc1ccc(F)c(CN2CCC(N3CCC(C(=O)N4CCOCC4)CC3)CC2)c1	none (no result: bCat KO growth, PTEN del growth)
O=NN(CCc1ccncc1)c1ccc(OCc2ccccc2)cc1	L major viab 86 (no result: bCat KO growth, PTEN del growth)
Cc1sc2ncnc(Sc3ccccc3C(=O)Nc3ccccc3Cl)c2c1C	none
CCC1=NN(C(=O)COc2ccccc2)C(O)(c2ccncc2)C1 (stereo unspecified)	none (no result: bCat KO growth, PTEN del growth)
Cc1ccc(CN2CCN(/N=C/c3cc(Br)cc(Br)c3O)CC2)cc1	L major viab 51
O=S(=O)(Nc1ccc(O)c(CN2CCCCC2)c1)c1ccccc1	L major viab 99
CCOC(=O)c1[nH]c(=O)[nH]c1COC(=O)c1cc2ccccc2o1	none
COC(=O)c1ccc(NC(CC(C)C)C(=O)OC)c([N+](=O)[O-])c1 (stereo unspecified)	L major viab 52
CN1CCCC1CCNS(=O)(=O)c1ccc(Br)cc1 (stereo unspecified)	L major viab 96.1
CCCCCC(=O)Nc1nc(C)c(-c2csc(Nc3cc(Cl)ccc3C)n2)s1	none
CC1=C(C(=O)OCc2ccc3c(c2)OCO3)C(c2ccccc2OCc2ccccc2)NC(=O)N1 (stereo unspecified)	L major viab 99
C=C(C)CC1(NC(C)c2ccccc2)CCCCC1 (stereo unspecified)	none
COc1ccc(N2CCN(C(c3cc4cc(C)ccc4[nH]c3=O)c3nnnn3Cc3ccccc3)CC2)cc1 (stereo unspecified)	L major viab 99
CSc1cccc(NC(=S)NCCCN2CCN(c3ccc(F)cc3)CC2)c1	L major viab 57 (no result: bCat KO growth, PTEN del growth)
O=C(Nc1ccccn1)c1ccc(Br)c(S(=O)(=O)N2CCCCC2)c1	none
Cc1ccc(-c2nc3ccc(C(=O)O)cc3nc2-c2ccc(C)cc2)cc1	none
COc1ccc(CN2C(=O)/C(=C/c3ccncc3)SC2=S)cc1	bCat KO growth 2.5, PTEN del growth 2.0, L major viab 67.8
Cc1cc(=O)oc2cc(N3C(=O)CC(Cc4ccccc4)C3=O)ccc12 (stereo unspecified)	none (no result: bCat KO growth, PTEN del growth)
Cc1cc(C)c2cc(CN(CCCN(C)C)C(=S)NCc3ccccc3)c(=O)[nH]c2c1	L major viab 100 (no result: bCat KO growth, PTEN del growth)
CCCC1Cc2c(sc(N)c2C#N)CO1 (stereo unspecified)	none (no result: bCat KO growth, PTEN del growth)
O=C(CN1CCOCC1)N/N=C/c1cc2ccccc2nc1Cl	none
COc1ccc(Cc2nnc(NC(=O)CSc3ccccc3)s2)cc1OC	L major viab 51
N#C/C(=C\c1sc(N2CCOCC2)nc1-c1ccccc1)C(=O)Nc1cccc2ccccc12	bCat KO growth 3.9, PTEN del growth 2.3
COc1cc(C(=O)NCCOc2ccc(F)cc2)c(Br)c(OC)c1OC	none (no result: bCat KO growth, PTEN del growth)
CCOc1cccc(/C=N/NC(=S)Nc2cc(S(=O)(=O)N3CCOCC3)ccc2N2CCOCC2)c1O	L major viab 84.6
CCCC1CC(CSC(=N)N)OC1=O (stereo unspecified)	none
Cc1ccc(CSc2nc3ccsc3c(=O)n2Cc2ccccn2)cc1	L major viab 67
O=C1Nc2ccccc2N(O)N1c1cc(-c2ccccc2)[nH]n1	TNAP inh no acc 81 (no result: bCat KO growth, PTEN del growth)
CCC(Sc1nc2ccccc2o1)C(=O)Nc1nnc(C)s1 (stereo unspecified)	L major viab 55
N=c1c2c(n(Cc3ccc(F)cc3)c3c1CCC3)CCCC2	L major viab 99 (no result: bCat KO growth, PTEN del growth)
COc1cc(NC(=S)N2CCCCC2C)cc(OC)c1OC (stereo unspecified)	none (no result: bCat KO growth, PTEN del growth)
COc1ccc(C2c3c(ncn(CCN4CCOCC4)c3=N)Oc3ccc4ccccc4c32)cc1OC (stereo unspecified)	L major viab 100
Cc1ccn2c(Nc3ccccc3C)c(-c3cccnc3)nc2c1	none (no result: bCat KO growth, PTEN del growth)
COc1ccc(-c2[nH]c(-c3cc(OC)c4c(c3)OCO4)nc2-c2ccccc2)cc1	L major viab 89
CCNc1nc(CC)nc2c1oc1ccccc12	L major viab 57
CCOc1ccccc1NC(=S)NC1CCCCC1	L major viab 92
O=C(CN1CCOCC1)Nc1nc(-c2ccc3c(c2)CCN3S(=O)(=O)c2ccccc2)cs1	L major viab 67.5
COc1ccc(CNCC(O)(c2ccc(Cl)cc2)c2ccc(Cl)cc2)cc1	L major viab 101
Cc1ccc(N2CCN(CC(O)COc3ccc([N+](=O)[O-])cc3)CC2)cc1 (stereo unspecified)	L major viab 97 (no result: bCat KO growth, PTEN del growth)
CCOc1ccc2nc(Cl)c(C3CC(c4ccco4)=NN3S(=O)(=O)c3ccccc3)cc2c1 (stereo unspecified)	L major viab 100
COC(=O)/C(=C1/Oc2ccc(C(C)(C)C)cc2S1)C(F)(F)F	none
CCOC(=O)c1[nH]c2c(c1-c1ccc(OC)cc1)C(=O)CC(c1ccc(OC)c(OC)c1)C2 (stereo unspecified)	none
COc1ccc(C2c3c(ccc4ccccc34)Oc3ncn4nc(Cc5ccccc5)nc4c32)cc1OC (stereo unspecified)	none
O=C(C1CCN(C2CCN(C/C=C/c3ccccc3)CC2)CC1)N1CCOCC1	L major viab 59 (no result: bCat KO growth, PTEN del growth)
CC(c1cccnc1)N(CCN(C)C)C(=O)Nc1ccc(Cl)cc1 (stereo unspecified)	none
Cc1cccc(NC(=S)N/N=C/c2ccc([N+](=O)[O-])s2)c1	bCat KO growth 1.0, PTEN del growth 0.8, L major viab 93
CC(=O)NC1CC2CCCC(C1)N2CC(=O)N1CCCc2ccccc21 (stereo unspecified)	none
CCN(CC)P(=O)(Nc1cccc(C(F)(F)F)c1)c1ccc(N(C)C)cc1NC(=O)c1ccco1 (stereo unspecified)	L major viab 91 (no result: bCat KO growth, PTEN del growth)
COc1cc(C(=O)N/N=C(\c2ccccc2)c2ccccn2)cc(OC)c1OC	bCat KO growth 4.8, PTEN del growth 3.8, L major viab 99
CCc1nnc(NC(=O)CCC(=O)N2CCN(C3c4ccccc4-c4ccccc43)CC2)s1	L major viab 51
Cc1nnc(SCc2cc([N+](=O)[O-])cc3c2OCOC3)n(N)c1=O	none (no result: bCat KO growth, PTEN del growth)
